# From ChEMBL document CHEMBL1143425, “Paradoxical growth effect of caspofungin observed on biofilms and planktonic cells of five different Candida species” (2007)
# Calls of active or inactive are those of the source.
# Legend:
# Candida tropicalis [1] = experiment: Antimicrobial activity against Candida tropicalis BR-A18 grown as planktonic cell after 48 hrs by XTT reduction assay; type: functional
# Outline: (§1)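 Planktonic broth microdilution followed CLSI M27-A2, with caspofungin dissolved in water. After 48 h, XTT-menadione was added to each well and plates were incubated 1 h at 35°C in the dark. Cells were pelleted by centrifugation and the supernatant was read at 490 nm. MIC was the lowest concentration giving a 50% drop in metabolic activity versus the drug-free control. PG was ≥20% of drug-free activity above the MIC.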
# Candida orthopsilosis [2] = experiment: Antimicrobial activity against Candida orthopsilosis BR-A32 grown as planktonic cell after 48 hrs by XTT reduction assay; type: functional; conditions: Lodderomyces orthopsilosis
# Outline: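 Planktonic broth microdilution followed CLSI M27-A2, with caspofungin dissolved in water. After 48 h, XTT-menadione was added to the wells and plates were kept 1 h at 35°C in the dark. Plates were then centrifuged and supernatant A490 was read. MIC was the lowest concentration giving a 50% decrease in metabolic activity versus drug-free control. Paradoxical growth was defined as ≥20% of control activity above the MIC.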
# Candida orthopsilosis [3] = experiment: Antimicrobial activity against Candida orthopsilosis BR-A35 grown as planktonic cell after 48 hrs by XTT reduction assay; type: functional; conditions: Lodderomyces orthopsilosis
# Outline: (§2)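 Planktonic cells were tested by CLSI M27-A2 broth microdilution with caspofungin in water, incubated 48 h. XTT-menadione was added to each well, plates were held 1 h at 35°C in the dark and centrifuged, and supernatant absorbance was read at 490 nm. MIC was defined as 50% decrease in metabolic activity versus drug-free control. PG was defined as ≥20% of control activity at concentrations above MIC.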
# Candida orthopsilosis [4] = experiment: Antimicrobial activity against Candida orthopsilosis BR-A36 grown as planktonic cell after 48 hrs by XTT reduction assay; type: functional; conditions: Lodderomyces orthopsilosis; outline: as §2
# Candida metapsilosis [5] = experiment: Antimicrobial activity against Candida metapsilosis BR-A44 grown as planktonic cell after 48 hrs by XTT reduction assay; type: functional; conditions: Lodderomyces metapsilosis; outline: as §2
# Candida albicans [6] = experiment: Antimicrobial activity against Candida albicans BR-A4 grown as planktonic cell assessed as paradoxical growth after 48 hrs by XTT reduction assay; type: functional, organism-based; outline: as §2
# Candida tropicalis [7] = experiment: Antimicrobial activity against Candida tropicalis BR-A18 grown as planktonic cell assessed as paradoxical growth after 48 hrs by XTT reduction assay; type: functional, organism-based; outline: as §1
# Candida parapsilosis [8] = experiment: Antimicrobial activity against Candida parapsilosis BR-A27 grown as planktonic cell assessed as paradoxical growth after 48 hrs by XTT reduction assay; type: functional, organism-based; outline: as §1
# Candida parapsilosis [9] = experiment: Antimicrobial activity against Candida parapsilosis BR-A29 grown as planktonic cell assessed as concentration producing paradoxical growth after 48 hrs by XTT reduction assay; type: functional; outline: as §1
# Candida metapsilosis [10] = experiment: Antimicrobial activity against Candida metapsilosis BR-A42 grown as planktonic cell assessed as paradoxical growth after 48 hrs by XTT reduction assay; type: functional, organism-based; outline: as §2
# Candida parapsilosis [11] = experiment: Antimicrobial activity against Candida parapsilosis 22019 grown as planktonic cell assessed as paradoxical growth after 48 hrs by XTT reduction assay; type: functional; outline: as §1
# Candida albicans [12] = experiment: Antimicrobial activity against Candida albicans BR-A4 grown as biofilm after 48 hrs by XTT reduction assay; type: functional
# Outline: (§3)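 Isolates were grown on Sabouraud agar (30°C, 24 h), then overnight in RPMI 1640 with MOPS, pH 7.0, at 35°C with shaking. Cells were washed and set to ~1 × 10^7 cells/ml, attached 1.5 h at 37°C, and grown 24 h. Biofilms were then exposed to caspofungin in 10 twofold dilutions (2–1,024 μg/ml) for 48 h at 35°C with shaking. Read-out was XTT-menadione, 1 h, 35°C, dark, A490, cell-free blank subtracted. MIC was the 50% drop in activity versus drug-free control. Tested in duplicate.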
# Candida albicans [13] = experiment: Antimicrobial activity against Candida albicans BR-A7 grown as biofilm after 48 hrs by XTT reduction assay; type: functional; outline: as §3
# Candida tropicalis [14] = experiment: Antimicrobial activity against Candida tropicalis BR-A14 grown as biofilm after 48 hrs by XTT reduction assay; type: functional
# Outline: (§4)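 Clinical isolates were grown overnight (18 h, 35°C, 120 rpm) in RPMI 1640 with MOPS, pH 7.0, then washed and set to ~1 × 10^7 cells/ml. Cells attached for 1.5 h at 37°C, 75 rpm, then biofilms grew 24 h. Caspofungin was given as doubling dilutions of 2–1,024 μg/ml for 48 h at 35°C, 75 rpm. Read-out was XTT-menadione in PBS, 1 h at 35°C in the dark, A490, cell-free blank subtracted. MIC was a 50% drop in activity versus drug-free; PG was >50% of control above MIC. Run in duplicate.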
# Candida parapsilosis [15] = experiment: Antimicrobial activity against Candida parapsilosis BR-A25 grown as biofilm after 48 hrs by XTT reduction assay; type: functional; conditions: Lodderomyces parapsilosis; outline: as §3
# Candida parapsilosis [16] = experiment: Antimicrobial activity against Candida parapsilosis BR-A27 grown as biofilm after 48 hrs by XTT reduction assay; type: functional; conditions: Lodderomyces parapsilosis; outline: as §4
# Candida parapsilosis [17] = experiment: Antimicrobial activity against Candida parapsilosis BR-A30 grown as biofilm after 48 hrs by XTT reduction assay; type: functional; conditions: Lodderomyces parapsilosis; outline: as §4
# Candida orthopsilosis [18] = experiment: Antimicrobial activity against Candida orthopsilosis BR-A35 grown as biofilm after 48 hrs by XTT reduction assay; type: functional; conditions: Lodderomyces orthopsilosis; outline: as §3
# Candida orthopsilosis [19] = experiment: Antimicrobial activity against Candida orthopsilosis BR-A37 grown as biofilm after 48 hrs by XTT reduction assay; type: functional; conditions: Lodderomyces orthopsilosis; outline: as §3
# Candida orthopsilosis [20] = experiment: Antimicrobial activity against Candida orthopsilosis BR-A39 grown as biofilm after 48 hrs by XTT reduction assay; type: functional; conditions: Lodderomyces orthopsilosis; outline: as §3
# Candida albicans [21] = experiment: Antimicrobial activity against Candida albicans BR-A4 grown as biofilm assessed as concentration producing paradoxical growth after 48 hrs by XTT reduction assay; type: functional
# Outline: (§5)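 Sabouraud-grown cells were shaken overnight (18 h, 120 rpm, 35°C) in RPMI 1640 with MOPS at pH 7.0, then washed and set at ~1 × 10^7 cells/ml. Attachment lasted 1.5 h at 37°C, and growth ran 24 h before challenge. Caspofungin was added in RPMI at 2–1,024 μg/ml (10 doublings) for 48 h at 35°C with shaking. XTT-menadione was read at 490 nm after 1 h at 35°C in the dark, with blank wells subtracted. MIC was taken as 50% reduction versus drug-free wells, and PG as >50% of control above MIC. Assays were run in duplicate.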
# Candida tropicalis [22] = experiment: Antimicrobial activity against Candida tropicalis BR-A24 grown as biofilm assessed as concentration producing paradoxical growth after 48 hrs by XTT reduction assay; type: functional; outline: as §4
# Candida parapsilosis [23] = experiment: Antimicrobial activity against Candida parapsilosis BR-A26 grown as biofilm assessed as paradoxical growth after 48 hrs by XTT reduction assay; type: functional, organism-based; outline: as §4
# Candida parapsilosis [24] = experiment: Antimicrobial activity against Candida parapsilosis BR-A31 grown as biofilm assessed as concentration producing paradoxical growth after 48 hrs by XTT reduction assay; type: functional; outline: as §4
# Candida orthopsilosis [25] = experiment: Antimicrobial activity against Candida orthopsilosis BR-A33 grown as biofilm assessed as concentration producing paradoxical growth after 48 hrs by XTT reduction assay; type: functional; outline: as §5
# Candida orthopsilosis [26] = experiment: Antimicrobial activity against Candida orthopsilosis BR-A34 grown as biofilm assessed as concentration producing paradoxical growth after 48 hrs by XTT reduction assay; type: functional; outline: as §5
# Candida albicans [27] = experiment: Effect on morphology in Candida albicans grown as biofilm assessed as rounding and clumping at 32 ug/ml after 48 hrs; type: functional, organism-based
# Outline: (§6)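 Biofilms formed in RPMI 1640 wells were exposed to caspofungin for 48 h and compared with drug-free control wells. Wells were examined in the plate under an inverted light microscope at ×200 and photographed.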
# Candida parapsilosis [28] = experiment: Effect on morphology in Candida parapsilosis grown as biofilm assessed as rounding and clumping at 128 ug/ml after 48 hrs; type: functional, organism-based; outline: as §6
structure (smiles),measurement,setting,value
CC[C@H](C)C[C@H](C)CCCCCCCCC(=O)N[C@H]1C[C@@H](O)[C@@H](NCCN)NC(=O)[C@@H]2[C@@H](O)CCN2C(=O)[C@H]([C@H](O)CCN)NC(=O)[C@H]([C@H](O)[C@@H](O)c2ccc(O)cc2)NC(=O)[C@@H]2C[C@@H](O)CN2C(=O)[C@H]([C@@H](C)O)NC1=O [CASPOFUNGIN],MIC,Candida tropicalis [1],0.5 µg/mL
same,MIC,Candida orthopsilosis [2],2 µg/mL
same,MIC,Candida orthopsilosis [3],1 µg/mL
same,MIC,Candida orthopsilosis [4],1 µg/mL
same,MIC,Candida metapsilosis [5],2 µg/mL
same,Activity,Candida albicans [6],Active
same,Activity,Candida tropicalis [7],Active
same,Activity,Candida parapsilosis [8],inactive
same,Activity,Candida parapsilosis [9],32 µg/mL
same,Activity,Candida metapsilosis [10],inactive
same,Activity,Candida parapsilosis [11],8 µg/mL
same,MIC,Candida albicans [12],2 µg/mL
same,MIC,Candida albicans [13],2 µg/mL
same,MIC,Candida tropicalis [14],256 µg/mL
same,MIC,Candida parapsilosis [15],2 µg/mL
same,MIC,Candida parapsilosis [16],256 µg/mL
same,MIC,Candida parapsilosis [17],256 µg/mL
same,MIC,Candida orthopsilosis [18],2 µg/mL
same,MIC,Candida orthopsilosis [19],2 µg/mL
same,MIC,Candida orthopsilosis [20],2 µg/mL
same,Activity,Candida albicans [21],16 µg/mL
same,Activity,Candida tropicalis [22],8 µg/mL
same,Activity,Candida parapsilosis [23],Active
same,Activity,Candida parapsilosis [24],32 µg/mL
same,Activity,Candida orthopsilosis [25],32 µg/mL
same,Activity,Candida orthopsilosis [26],32 µg/mL
same,Activity,Candida albicans [27],Active
same,Activity,Candida parapsilosis [28],Active
